Experimental data reported in ChEMBL document CHEMBL1629572 (Antimicrob Agents Chemother, 2009).

Key:
[1] = Inhibition of Influenza B virus (B/Yokohama/UT2203/2005)) neuraminidase N294S mutant after 30 mins by fluorescence analysis
Outline: (§1)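 Virus NA source was mixed with compound in 32.5 mM MES-NaOH pH 6.5 with 4 mM CaCl2 and preincubated 10 min at room temperature. Reaction ran 30 min at room temperature with 100 μM (final) 4-MU-NANA. Fluorescence was read at ex 360/em 460 nm, in triplicate. IC50 came from linear regression of residual activity against log concentration, using concentrations giving 10–90% residual activity.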

[2] = Inhibition of Influenza B virus (B/Yokohama/UT3318/2005)) neuraminidase N294S mutant after 30 mins by fluorescence analysis; outline: as §1

## CO[C@@H]([C@@H]1OC(C(=O)O)=C[C@H](NC(=N)N)[C@H]1NC(C)=O)[C@H](O)CO [LANINAMIVIR]
[1]
  IC50: 48.9 nM
[2]
  IC50: 30.2 nM

## CC(=O)N[C@H]1[C@H]([C@H](O)[C@H](O)CO)OC(C(=O)O)=C[C@@H]1NC(=N)N [ZANAMIVIR]
[1]
  IC50: 33.6 nM
[2]
  IC50: 20 nM
